# Experimental data taken from ChEMBL document CHEMBL4828729, “MSBA-S - A pentacyclic sulfamate as a new option for radiotherapy of human breast cancer cells” (Eur J Med Chem, 2021).
# The source made the active and inactive calls.
# Key:
# [1] = tested on: BT-20; experiment: Cytotoxicity against human BT-20 cells assessed as reduction in cell viability measured after 96 hrs by SRB assay; format: functional, cell-based; conditions: BT-20, 96 h
# Procedure, shortened: (§1)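 Compounds were prepared as 20 mM DMSO stocks and applied 24 h after seeding in 96-well plates at 1-100 (so in the source) for 96 h under standard conditions. Cells were fixed with 10% trichloroacetic acid, stained with 0.4% SRB, washed with 1% acetic acid and dissolved in 20 mM Tris base. Absorbance was read at 540 nm. IC50 is the half-maximal inhibitory concentration, with a cut-off of 50. Mean ± SD of at least three independent experiments.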
# [2] = tested on: MCF7; experiment: Cytotoxicity against human MCF7 cells assessed as reduction in cell viability measured after 96 hrs by SRB assay; format: functional, cell-based; conditions: MCF7, 96 h; procedure, shortened: as §1
# [3] = tested on: MDA-MB-231; experiment: Cytotoxicity against human MDA-MB-231 cells assessed as reduction in cell viability measured after 96 hrs by SRB assay; format: functional, cell-based; conditions: MDA-MB-231, 96 h; procedure, shortened: as §1
# [4] = tested on: Hs-578T; experiment: Cytotoxicity against human Hs-578T cells assessed as reduction in cell viability measured after 96 hrs by SRB assay; format: functional, cell-based; procedure, shortened: as §1
# [5] = tested on: MDA-MB-231; experiment: Anticlonogenic activity against human MDA-MB-231 cells assessed as clonogenic survival rate at 40 uM measured after 24 hrs by giemsa staining based survival assay relative to control; format: functional; conditions: read-out: INH
# Procedure, shortened: (§2)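 Cells seeded in 6-well plates and treated 24 h after seeding for 24 h. They were then trypsinized, counted and reseeded at 300 or 600 cells per 75 cm² flask. Colonies grew for about 12-14 days before paraformaldehyde fixation and 10% Giemsa staining. Only colonies of more than about 50 cells were scored for surviving fraction relative to control. Mean +SD of three independent experiments.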
# [6] = tested on: Hs-578T; experiment: Anticlonogenic activity against human Hs-578T cells assessed as clonogenic survival rate at 40 uM measured after 24 hrs by giemsa staining based survival assay relative to control; format: functional; procedure, shortened: as §2
# [7] = tested on: Hs-578T; experiment: Induction of apoptosis in human Hs-578T cells assessed as nuclei shrinkage at 40 uM measured after 72 hrs by DAPI staining based fluorescence microscopy relative to control; format: functional
# Procedure, shortened: (§3)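 After 72 h treatment under standard conditions, cells were trypsinized and pelleted together with the culture supernatant. They were resuspended in PBS, fixed in 70% ethanol, cytospun onto slides and stained with DAPI for 5 min. Apoptotic cells were scored by nuclear shrinkage. Mean +SD of three independent experiments.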
# [8] = tested on: MDA-MB-231; experiment: Induction of apoptosis in human MDA-MB-231 cells assessed as nuclei shrinkage at 40 uM measured after 72 hrs by DAPI staining based fluorescence microscopy relative to control; format: functional; procedure, shortened: as §3
# [9] = tested on: MDA-MB-231; experiment: Antimigratory activity against human MDA-MB-231 cells assessed as inhibition of cell migration measured by wound healing assay relative to control; format: functional
# [10] = tested on: MDA-MB-231 (Homo sapiens); experiment: Antimigratory activity against human MDA-MB-231 cells assessed as inhibition of cell migration measured by wound healing assay
# [11] = tested on: MDA-MB-231; experiment: Anticlonogenic activity against human MDA-MB-231 cells assessed as clonogenic survival rate at 10 uM measured after 24 hrs by giemsa staining based survival assay relative to control; format: functional; procedure, shortened: as §2
# [12] = tested on: Hs-578T; experiment: Anticlonogenic activity against human Hs-578T cells assessed as clonogenic survival rate at 10 uM measured after 24 hrs by giemsa staining based survival assay relative to control; format: functional; procedure, shortened: as §2
# [13] = tested on: Hs-578T; experiment: Induction of apoptosis in human Hs-578T cells assessed as nuclei shrinkage at 10 uM measured after 72 hrs by DAPI staining based fluorescence microscopy relative to control; format: functional; procedure, shortened: as §3
# [14] = tested on: MDA-MB-231; experiment: Induction of apoptosis in human MDA-MB-231 cells assessed as nuclei shrinkage at 10 uM measured after 72 hrs by DAPI staining based fluorescence microscopy relative to control; format: functional; procedure, shortened: as §3
# [15] = tested on: Hs-578T; experiment: Induction of apoptosis in human Hs-578T cells assessed as necrotic cells at 10 uM measured after 24 hrs by Annexin V/propidium iodide staining based flow cytometry relative to control; format: functional
# Procedure, shortened: (§4)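 Cells were seeded in 6-well plates, grown 24 h and then treated for 24 h. They were resuspended in binding buffer (10 mM HEPES/NaOH, 140 mM NaCl, 5 mM CaCl₂, pH 7.4) and stained for 15 min with propidium iodide and/or Annexin V. Flow cytometry classified vital (Q3), necrotic (Q1), late apoptotic (Q2) and apoptotic (Q4) populations.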
# [16] = tested on: Hs-578T; experiment: Induction of apoptosis in human Hs-578T cells assessed as early apoptotic cells at 10 uM measured after 24 hrs by Annexin V/propidium iodide staining based flow cytometry relative to control; format: functional; procedure, shortened: as §4
# [17] = tested on: Hs-578T; experiment: Induction of apoptosis in human Hs-578T cells assessed as late apoptotic cells at 10 uM measured after 24 hrs by Annexin V/propidium iodide staining based flow cytometry relative to control; format: functional; procedure, shortened: as §4
# [18] = tested on: MDA-MB-231; experiment: Induction of apoptosis in human MDA-MB-231 cells assessed as necrotic cells at 10 uM measured after 24 hrs by Annexin V/propidium iodide staining based flow cytometry relative to control; format: functional; procedure, shortened: as §4
# [19] = tested on: MDA-MB-231; experiment: Induction of apoptosis in human MDA-MB-231 cells assessed as early apoptotic cells at 10 uM measured after 24 hrs by Annexin V/propidium iodide staining based flow cytometry relative to control; format: functional; procedure, shortened: as §4
# [20] = tested on: MDA-MB-231; experiment: Induction of apoptosis in human MDA-MB-231 cells assessed as late apoptotic cells at 10 uM measured after 24 hrs by Annexin V/propidium iodide staining based flow cytometry relative to control; format: functional; procedure, shortened: as §4
# [21] = tested on: MDA-MB-231; experiment: Induction of apoptosis in human MDA-MB-231 cells assessed as increase in ROS production at 20 uM measured after 24 hrs by CM-H2DCFDA staining based flow cytometry analysis relative to control; format: functional; conditions: dose 5 µM, in the assay text read “at 5 uM” for “at 20 uM”
# Procedure, shortened: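 Cells were plated in 6-well plates for 24 h, then treated for 24 h. They were loaded with 0.5 CM-H2DCFDA in PBS with CaCl₂/MgCl₂ for 30 min at 37 °C, washed, exposed to trypsin-EDTA (0.5%) for 3 min at 37 °C and detached with PBS. Fluorescence from dye conversion to chloromethyl-dichlorofluorescein was measured by flow cytometry. Values are fold change versus DMSO-treated cells.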
# [22] = tested on: MDA-MB-231; experiment: Radiosensitization activity in human MDA-MB-231 cells assessed as ratio of DMSO treated surviving fraction to compound treated surviving fraction at 5 uM pre-incubated for 24 hrs prior to irradiation and measured by giemsa staining based assay; format: functional
# Procedure, shortened: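 Cells were incubated for 24 h with 5 (so in the source) compound, then irradiated with 6, 10 or 14 Gy. Colonies of more than about 50 cells were counted after about 12-14 days with Giemsa staining and normalized to unirradiated controls. DMF is the surviving fraction of DMSO control cells divided by that of treated cells, reported at 10% survival.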
# [23] = tested on: Hs-578T; experiment: Induction of apoptosis in human Hs-578T cells assessed as nuclei shrinkage at 20 uM measured after 72 hrs by DAPI staining based fluorescence microscopy relative to control; format: functional; procedure, shortened: as §3
Structure (SMILES),IC50 [1] [µM],IC50 [2] [µM],IC50 [3] [µM],IC50 [4] [µM],clonogenic survival relative to control at 40 µM [5] [%],inhibition at 40 µM [6] [%],Activity [7] [%],further results
CC1(C)CC[C@]2(C(=O)NCc3ccccc3)CC[C@]3(C)C(=CC[C@@H]4[C@@]5(C)CC[C@H](OS(N)(=O)=O)C(C)(C)[C@@H]5CC[C@]43C)[C@@H]2C1,16.2,> 50,> 50,15.8,80.6,73.1,3.5,
C=C(C)[C@@H]1CC[C@]2(C(=O)NCc3ccccc3)CC[C@]3(C)[C@H](CC[C@@H]4[C@@]5(C)CC[C@H](OS(N)(=O)=O)C(C)(C)[C@@H]5CC[C@]43C)[C@@H]12,16.2,7.5,15.2,18.8,80.6,73.1,3.5,Activity [8]: 2.1%
C=C(C)[C@@H]1CC[C@]2(C(=O)O)CC[C@]3(C)[C@H](CC[C@@H]4[C@@]5(C)CC[C@H](O)C(C)(C)[C@@H]5CC[C@]43C)[C@@H]12,,,,,,,,inhibition [9]: Active; inhibition [10]: Active
CC1(C)CC[C@]2(C(=O)NCc3ccccc3)CC[C@]3(C)C(=CC[C@@H]4[C@@]5(C)C[C@@H](OS(N)(=O)=O)[C@H](OS(N)(=O)=O)C(C)(C)[C@@H]5CC[C@]43C)[C@@H]2C1,5.8,4.9,3.7,3.8,,,,inhibition at 10 µM [11]: 42.1%; inhibition at 10 µM [12]: 16.5%; Activity [13]: 22.1%; Activity [14]: 8.9%; Activity [15]: 2.6%; Activity [16]: 8.7%; Activity [17]: 44.4%; Activity [18]: 1.6%; Activity [19]: 7.4%; Activity [20]: 18.4%; fold change (FC) [21]: 5.7; Ratio [22]: 1.14
CC1(C)CC[C@]2(C(=O)O)CC[C@]3(C)C(=CC[C@@H]4[C@@]5(C)CC[C@H](O)C(C)(C)[C@@H]5CC[C@]43C)[C@@H]2C1,,,,,,,,inhibition [9]: inactive
C[C@H]1[C@H](C)CC[C@]2(C(=O)NCc3ccccc3)CC[C@]3(C)C(=CC[C@@H]4[C@@]5(C)CC[C@H](OS(N)(=O)=O)C(C)(C)[C@@H]5CC[C@]43C)[C@H]12,16.2,,,,80.6,73.1,,Activity [23]: 3.5%
CC(=O)[C@@H]1CC[C@]2(C(=O)NCc3ccccc3)CC[C@]3(C)[C@H](CC[C@@H]4[C@@]5(C)CC[C@H](OS(N)(=O)=O)C(C)(C)[C@@H]5CC[C@]43C)[C@@H]12,32,9.3,> 50,16.9,80.6,73.1,3.5,Activity [8]: 2.1%
